Test results published in ChEMBL document CHEMBL2034847, “Discovery of Plasmodium vivax N-myristoyltransferase inhibitors: screening, synthesis, and structural characterization of their binding mode” (J Med Chem, 2012).

Legend:
[1] = target: T1, Glycylpeptide N-tetradecanoyltransferase 2 (Homo sapiens, UniProt O60551); assay: Inhibition of human N-myristoyltransferase 2 using human pp60Src92-16 amino acids) as substrate; conditions: read-out: Ki(app)
T1 sequence (O60551 whole entry): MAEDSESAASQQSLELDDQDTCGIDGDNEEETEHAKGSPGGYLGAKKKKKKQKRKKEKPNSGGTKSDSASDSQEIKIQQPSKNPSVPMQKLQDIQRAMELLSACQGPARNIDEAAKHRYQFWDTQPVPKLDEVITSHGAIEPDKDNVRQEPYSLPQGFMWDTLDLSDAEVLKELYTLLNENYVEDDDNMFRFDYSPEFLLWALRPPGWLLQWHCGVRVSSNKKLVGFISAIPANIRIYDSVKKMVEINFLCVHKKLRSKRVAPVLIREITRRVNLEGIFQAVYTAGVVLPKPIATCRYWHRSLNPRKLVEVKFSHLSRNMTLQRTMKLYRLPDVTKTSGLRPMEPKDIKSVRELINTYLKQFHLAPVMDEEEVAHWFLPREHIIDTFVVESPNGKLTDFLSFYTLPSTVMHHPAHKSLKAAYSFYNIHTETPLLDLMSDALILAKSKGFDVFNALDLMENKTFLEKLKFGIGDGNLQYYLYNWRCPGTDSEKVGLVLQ
Procedure, shortened: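 Recombinant human NMT2 was tested in a fluorogenic plate assay adapted from a published NMT method. Apparent Ki values are the mean ± SD of duplicates.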

[2] = Inhibition of Plasmodium vivax recombinant N-myristoyltransferase using human pp60Src92-16 amino acids) as substrate; conditions: for Ki: read-out: Ki(app)
Procedure, shortened: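 Recombinant P. vivax NMT in a 96-well fluorogenic NMT assay. Values are reported as apparent Ki, mean ± SD from duplicates.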

[3] = target: T2, Glycylpeptide N-tetradecanoyltransferase 1 (Homo sapiens, UniProt P30419); assay: Inhibition of human N-myristoyltransferase 1 using human pp60Src92-16 amino acids) as substrate; conditions: read-out: Ki(app)
T2 sequence (P30419 whole entry): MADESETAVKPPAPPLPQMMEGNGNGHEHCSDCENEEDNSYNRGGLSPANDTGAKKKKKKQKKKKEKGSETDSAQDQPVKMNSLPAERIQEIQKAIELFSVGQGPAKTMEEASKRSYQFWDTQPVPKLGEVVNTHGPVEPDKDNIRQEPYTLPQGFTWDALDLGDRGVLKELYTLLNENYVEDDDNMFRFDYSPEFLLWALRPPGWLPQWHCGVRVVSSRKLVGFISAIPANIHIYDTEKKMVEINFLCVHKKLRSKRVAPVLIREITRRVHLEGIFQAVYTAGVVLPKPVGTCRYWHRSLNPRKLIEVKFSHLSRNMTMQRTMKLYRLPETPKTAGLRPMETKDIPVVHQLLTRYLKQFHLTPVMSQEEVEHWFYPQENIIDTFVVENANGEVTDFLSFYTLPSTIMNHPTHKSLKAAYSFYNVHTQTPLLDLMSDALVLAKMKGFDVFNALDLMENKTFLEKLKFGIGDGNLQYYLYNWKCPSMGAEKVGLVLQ

Row | SMILES | Ki [1] [µM] | IC50 [2] [µM] | Ki [2] [µM] | Ki [3] [µM]
1 | CCCCc1c(C)nc2ccc(OC)cc2c1SCCC#N | 11.4 |  |  | 
2 | COc1ccc(CNc2sc3c(c2C#N)CC(C)(C)OC3)cc1 |  | 26.4 |  | 
3 | CCN(CC)Cc1c(O)ccc2ccccc12 |  | 26.3 |  | 
4 | CCOC(=O)c1c(C)nc2ccccc2c1SCCC#N | 41.5 |  | 24.4 | 
5 | CCCCc1c(C)nc2ccc(OC)cc2c1SCCc1ccccc1 |  |  | > 100 | 
6 | CCCCc1c(C)nc2ccc(Br)cc2c1SCCC#N | > 100 |  | 21.6 | > 100
7 | CCOC(=O)c1cnc2ccc(Cl)cc2c1SCCC#N | > 100 |  | 10.4 | > 100
8 | CCCCc1c(C)nc2ccccc2c1SCCC#N | > 100 |  | 2.46 | > 100
9 | CCOC(=O)c1c(CC)nc2ccccc2c1SCCC#N | 94.2 |  | 60.6 | 47.9
10 | CCOC(=O)c1cnc2ccc(C)cc2c1SCCC#N | > 100 |  | 6.97 | 
11 | CCCCc1c(C)nc2ccc(OC)cc2c1SCC#N |  |  | > 100 | 
12 | CCOC(=O)c1cnc2ccc(F)cc2c1SCCC#N | 37.5 |  | 7.77 | 
13 | CCOC(=O)c1cnc2ccc(C(C)=O)cc2c1SCCC#N |  |  | > 100 | 
14 | CCOC(=O)c1cnc2ccc(OC)cc2c1SCCC#N |  |  | 4.74 | 
15 | CCCc1nc2ccccc2c(SCCC#N)c1C(=O)OCC | > 100 |  | > 100 | > 100
16 | CCOC(=O)c1c(C)nc2ccccc2c1NCC#N |  |  | > 100 | 
17 | CCc1c(C)nc2ccc(OC)cc2c1SCCC#N | 23.2 |  | 3.23 | 
18 | C#CCCSc1c(CCCC)c(C)nc2ccc(OC)cc12 | > 100 |  | 11.6 | > 100
19 | COc1ccc2nc(C)cc(SCCC#N)c2c1 | > 100 |  | > 100 | > 100
20 | CCOC(=O)c1cnc2ccc(C(C)O)cc2c1SCCC#N (stereo not drawn) |  |  | > 100 | 
21 | CCc1ccc2c(c1)S(=O)(=O)C(C(F)(F)F)CO2 (stereo not drawn) |  | 11.4 |  | 
22 | CCOC(=O)c1cnc2ccccc2c1SCCC#N | > 100 |  | 24.4 | > 100
23 | CCCCc1c(C)nc2ccc(OC)cc2c1SCCCO | > 100 |  | 17.4 | > 100
24 | CCCCc1c(C)nc2ccc(OC)cc2c1SCCCC#N | 46.1 |  | 35.2 | 47.6
